The values that follow come from ChEMBL document CHEMBL1127078, “Fluorocyclopropyl quinolones. 1. Synthesis and structure-activity relationships of 1-(2-fluorocyclopropyl)-3-pyridonecarboxylic acid antibacterial agents” (J Med Chem, 1993).

As usually defined, the MIC is the smallest concentration in the dilution series that meets the test's criterion for growth inhibition.

The nature of data set [1]: Partition coefficient of the compound. The data set is classed as ADME. Conditions: CHCl3-0.1 M phosphate buffer (pH 7.4). The procedure, abridged: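 Shake-flask distribution between CHCl3 and 0.1 M sodium phosphate buffer pH 7.4, each phase presaturated with the other. About 1–2 mg sample dissolved in the aqueous phase and its UV maximum absorbance recorded. Equal 10 mL volumes shaken 30 min at room temperature, then left 1 h to separate. Aqueous-layer UV maximum re-read. P' calculated as a ratio of the absorbance readings.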

Data set [2] concerns Enterobacter cloacae. Briefly: (§1) Tested for minimum inhibitory concentration against Enterobacter cloacae 03400. The data set is classed as functional. Summed up:
(§2)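 Twofold broth microdilution in Mueller-Hinton broth, inoculum approximately 10^6 cfu/mL. Plates incubated 18 h at 37 °C. MIC taken as the lowest concentration preventing visible bacterial growth.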

The test system of data set [3] is Enterococcus faecalis. Put plainly: Tested for minimum inhibitory concentration against Enterococcus faecalis ATCC 19433. The data set is classed as functional. The procedure, abridged:
as §2

Data set [4] has as its system Escherichia coli. Briefly: Tested for minimum inhibitory concentration against Escherichia coli NIHJ. It is filed as functional. Summed up: as §2
Data set [5] deals with Pseudomonas aeruginosa. Put plainly: Tested for minimum inhibitory concentration against Pseudomonas aeruginosa 32121. The data set is classed as functional. The procedure, abridged: as §2
In data set [6] the test system is Proteus vulgaris. Briefly: Tested for minimum inhibitory concentration against Proteus vulgaris 08601. It is filed as functional. The procedure, abridged:
as §2

Data set [7] deals with Streptococcus pyogenes. Briefly: Tested for minimum inhibitory concentration against Streptococcus pyogenes G-36. It is filed as functional. Summed up:
as §2

In data set [8] the test system is Staphylococcus epidermidis. Briefly: Tested for minimum inhibitory concentration against Staphylococcus epidermidis 56556. It is filed as functional. Summed up:
as §2

The subject of data set [9] is Staphylococcus aureus. Briefly: Tested for minimum inhibitory concentration against Staphylococcus aureus 209P. The data set is classed as functional. Summed up: as §2
Data set [10] concerns Staphylococcus aureus. Put plainly: Tested for minimum inhibitory concentration against Staphylococcus aureus Smith. It is filed as functional. Summed up: as §2
The subject of data set [11] is Klebsiella pneumoniae. Put plainly: Tested for minimum inhibitory concentration against Klebsiella pneumoniae. The data set is classed as functional. Summed up: as §2
Data set [12] concerns Enterobacter cloacae. Described as §1. It is filed as functional. The source holds these as a separate data set.
Data set [13] relates to Escherichia coli. Put plainly: Tested for minimum inhibitory concentration against Escherichia coli KL-16. It is filed as functional. The procedure, abridged:
as §2

In data set [14] the target is DNA gyrase (Escherichia coli) (UniProt P0AES6+P0AES4). Put plainly: Dose required to inhibit DNA gyrase in Escherichia coli. The data set is classed as protein-complex assay.
The mark [15] stands for this setting: Escherichia coli, read-out: MIC.
[16] abbreviates: Pseudomonas aeruginosa, read-out: MIC.
Setting [17] is: Proteus vulgaris, read-out: MIC.

Each structure is given as a SMILES string. ≈ marks a conversion by molar mass, not a printed value.

Regarding `O=C(O)c1cn(C2CC2F)c2cc(N3CCNCC3)c(F)cc2c1=O` (stereo in doubt; 24), the “P'” value in [1] amounted to 0.16. Besides, the minimal inhibitory concentration (MIC) in data set [2] was at most 0.05 µg/mL; in data set [3] it was 1.56 µg/mL (≈ 4.47 µM); in data set [4] (setting [15]), at most 0.05 µg/mL; in [5] (setting [16]) it was at most 0.05 µg/mL; in data set [6] (setting [17]), at most 0.05 µg/mL; in data set [7] it was 1.56 µg/mL (≈ 4.47 µM). In addition, the MIC in data set [8] is 0.2 µg/mL (≈ 0.573 µM); in [9] it was 0.1 µg/mL (≈ 0.286 µM); in data set [10] it was 0.1 µg/mL (≈ 0.286 µM); in data set [11] (Klebsiella pneumoniae, read-out: MIC) it was at most 0.05 µg/mL.
Take `O=C(O)c1cn(C2CC2F)c2cc(N3CCNCC3)c(F)cc2c1=O` (stereo in doubt; 25): the MIC in data set [3] was 12.5 µg/mL (≈ 35.8 µM); in data set [5] it was 0.1 µg/mL (≈ 0.286 µM); in data set [7], 50 µg/mL (≈ 143 µM); in data set [8] it was 0.78 µg/mL (≈ 2.23 µM); in [9], 0.78 µg/mL (≈ 2.23 µM); in data set [10], 0.39 µg/mL (≈ 1.12 µM). The MIC in data set [11] turned out to be 0.1 µg/mL (≈ 0.286 µM).
Consider `CN1CCN(c2cc3c(cc2F)c(=O)c(C(=O)O)cn3C2CC2F)CC1` (stereo in doubt; 26) [listing 1 of 2 here], for which the “P'” value in [1] is recorded as 7. Further, the minimal inhibitory concentration (MIC) was at most 0.05 µg/mL in data set [12]; 0.78 µg/mL (≈ 2.15 µM) in data set [3]; 0.05 µg/mL (≈ 0.138 µM) in data set [13] (setting [15]); at most 0.05 µg/mL in [4]; 0.2 µg/mL (≈ 0.55 µM) in [5] (setting [16]); at most 0.05 µg/mL in data set [6] (setting [17]). The MIC was 1.56 µg/mL (≈ 4.29 µM) in data set [7]; 0.1 µg/mL (≈ 0.275 µM) in data set [8]; 0.1 µg/mL (≈ 0.275 µM) in data set [9]; “<=0.05 ug ml-1” in data set [10]; “<=0.05 ug ml-1” in data set [11].
In [14], `CN1CCN(c2cc3c(cc2F)c(=O)c(C(=O)O)cn3C2CC2F)CC1` (stereo in doubt; 26) [listing 2 of 2 here] had an ID50 of 0.31 µg/mL (≈ 0.853 µM).
Take `CN1CCN(c2cc3c(cc2F)c(=O)c(C(=O)O)cn3C2CC2F)CC1` (stereo in doubt; 27) [listing 1 of 2 here]: the MIC is 12.5 µg/mL (≈ 34.4 µM) in data set [3]; 0.1 µg/mL (≈ 0.275 µM) in [13]; 0.39 µg/mL (≈ 1.07 µM) in [5]; 0.1 µg/mL (≈ 0.275 µM) in data set [6]; 50 µg/mL (≈ 138 µM) in [7]; 0.78 µg/mL (≈ 2.15 µM) in data set [8]. For the same compound, the MIC in data set [9] was determined as 0.78 µg/mL (≈ 2.15 µM); in data set [10], 0.39 µg/mL (≈ 1.07 µM); in data set [11], 0.2 µg/mL (≈ 0.55 µM).
The compound `CN1CCN(c2cc3c(cc2F)c(=O)c(C(=O)O)cn3C2CC2F)CC1` (stereo in doubt; 27) [listing 2 of 2 here] had an ID50 in [14] of 0.92 µg/mL (≈ 2.53 µM).
For `O=C(O)c1cn(C2CC2F)c2c(F)c(N3CCNCC3)c(F)cc2c1=O` (stereo in doubt; 28), the minimum inhibitory concentration (MIC) in data set [3] is 1.56 µg/mL (≈ 4.25 µM); in data set [4], “<=0.05 ug ml-1”; in [5] it was “<=0.05 ug ml-1”; in data set [7], 0.78 µg/mL (≈ 2.12 µM); in [8] it was 0.2 µg/mL (≈ 0.544 µM); in [9], 0.1 µg/mL (≈ 0.272 µM). The MIC was 0.1 µg/mL (≈ 0.272 µM) in [10] and “<=0.05 ug ml-1” in data set [11].
With `O=C(O)c1cn(C2CC2F)c2c(F)c(N3CCNCC3)c(F)cc2c1=O` (stereo in doubt; 29), the MIC is at most 0.05 µg/mL in [2]; 25 µg/mL (≈ 68.1 µM) in [3]; 0.1 µg/mL (≈ 0.272 µM) in data set [4] (setting [15]); 0.39 µg/mL (≈ 1.06 µM) in [5]; at most 0.05 µg/mL in [6] (setting [17]); 50 µg/mL (≈ 136 µM) in data set [7]. For the same compound, the MIC came to 3.13 µg/mL (≈ 8.52 µM) in data set [8], 1.56 µg/mL (≈ 4.25 µM) in data set [9], 0.78 µg/mL (≈ 2.12 µM) in data set [10] and 0.2 µg/mL (≈ 0.544 µM) in data set [11].
As to `CN1CCN(c2c(F)cc3c(=O)c(C(=O)O)cn(C4CC4F)c3c2F)CC1` (stereo in doubt; 30), the minimum inhibitory concentration (MIC) in data set [3] is 0.78 µg/mL (≈ 2.05 µM); in data set [5], 0.1 µg/mL (≈ 0.262 µM); in data set [7], 3.13 µg/mL (≈ 8.21 µM); in [8] it was 0.2 µg/mL (≈ 0.524 µM); in data set [9] it was 0.1 µg/mL (≈ 0.262 µM); in data set [10] it was “<=0.05 ug ml-1”. Besides, in [11], the MIC result was “<=0.05 ug ml-1”.
On to `CN1CCN(c2c(F)cc3c(=O)c(C(=O)O)cn(C4CC4F)c3c2F)CC1` (stereo in doubt; 31), for which the MIC was at most 0.05 µg/mL in data set [2]; 25 µg/mL (≈ 65.6 µM) in data set [3]; at most 0.05 µg/mL in data set [4] (setting [15]); 0.78 µg/mL (≈ 2.05 µM) in data set [5]; at most 0.05 µg/mL in data set [6] (setting [17]); 100 µg/mL (≈ 262 µM) in data set [7]. In addition, the minimal inhibitory concentration (MIC) in [8] turned out to be 3.13 µg/mL (≈ 8.21 µM); in data set [9], 1.56 µg/mL (≈ 4.09 µM); in data set [10] it was 1.56 µg/mL (≈ 4.09 µM); in [11] it was 0.2 µg/mL (≈ 0.524 µM).
